# Results reported in paper PMC4979564 (JCI insight, 2016).
# What was measured:
# [1] = tested on: anxiety-like behavior; test: Elevated plus-maze test; assay type: in vivo, mouse
# [2] = target: iNOS (Mus musculus, UniProt P29477); assay type: cell-based; details: for concentration range of concentration-dependent inhibition of iNOS activity: extracts of RAW 264.7 macrophages treated with LPS + γ-interferon
# Procedure, shortened: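 RAW 264.7 mouse macrophages (100,000 cells/well) primed 24 h with LPS (50 ng/ml) plus γ-interferon (10 ng/ml) to induce iNOS. Test compound was then added for 1 h. Activity was read with a fluorimetric cell-associated NOS detection kit per supplier's protocol. Diphenylene iodonium (1 mM) served as positive control. One-way ANOVA with Dunnett's test against LPS+γ-interferon control.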
# [3] = target: recombinant bovine eNOS (Bos taurus, UniProt P29473); test: Radioisotopic eNOS activity assay; assay type: biochemical; details: recombinant eNOS enzyme
# Procedure, shortened: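 Recombinant bovine eNOS was incubated with test compound. Activity was taken as the rate of conversion of [3H]L-arginine to [3H]L-citrulline, using a radioisotopic NOS assay kit per supplier's instructions. L-NNA (100 μM) served as positive control. One-way ANOVA with Dunnett's test.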
# [4] = tested on: BDL-induced liver fibrosis; test: Bile duct ligation; assay type: in vivo, mouse; details: for gene expression of fibrosis markers collagen-1, Tgfβ1, αSma, Timp1: wild-type mice with BDL; for progression of established BDL-induced liver fibrosis: treatment started on day 6 after BDL
# [5] = target: T1, CB1R (Mus musculus, UniProt P47746); test: [35S]GTPγS-binding assay; assay type: biochemical; details: no agonist
# T1 sequence (P47746 whole entry): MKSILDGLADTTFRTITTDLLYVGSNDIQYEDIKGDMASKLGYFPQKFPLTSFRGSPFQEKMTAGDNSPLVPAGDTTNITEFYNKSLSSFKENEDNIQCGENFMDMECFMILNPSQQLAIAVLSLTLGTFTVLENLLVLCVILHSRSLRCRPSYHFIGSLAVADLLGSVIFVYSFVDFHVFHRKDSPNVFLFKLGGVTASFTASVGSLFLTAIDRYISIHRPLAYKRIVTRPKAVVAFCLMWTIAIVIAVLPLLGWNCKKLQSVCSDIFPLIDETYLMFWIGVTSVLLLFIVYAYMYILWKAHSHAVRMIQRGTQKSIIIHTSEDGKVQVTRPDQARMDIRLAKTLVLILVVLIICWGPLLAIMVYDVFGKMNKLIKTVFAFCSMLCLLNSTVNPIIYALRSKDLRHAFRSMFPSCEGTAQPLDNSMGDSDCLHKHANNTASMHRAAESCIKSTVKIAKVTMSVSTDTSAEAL
# [6] = Tissue distribution by LC-MS/MS after oral dosing; assay type: in vivo, mouse
# [7] = Plasma ALT and AST after 28-day chronic oral administration; assay type: in vivo, mouse; details: for plasma ALT / plasma AST: 28-day chronic oral
# Procedure, shortened: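 Mice received test compound by daily oral gavage. Blood was collected at sacrifice, and serum ALT and AST were measured on an automated clinical chemistry analyzer.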
# [8] = tested on: Caco-2; test: Caco-2 permeability assay; assay type: in vitro ADME
# [9] = target: T1, CB1R; test: Brain CB1R occupancy by CB1R PET; assay type: in vivo; details: acute or chronic treatment, 3–30 mg/kg
# [10] = target: T1, CB1R; test: Upper GI motility assay; assay type: in vivo
# [11] = Pharmacokinetics in Sprague-Dawley rats; assay type: in vivo, rat
# [12] = Pharmacokinetics in mice; assay type: in vivo, mouse; details: oral
# [13] = Liver microsomal stability assay; assay type: in vitro ADME; details: mouse, rat, or human liver microsomes, 1 hour at 37°C
# [14] = 2-strain Ames test for in vitro genotoxicity; details: up to 125 μg/ml
# [15] = target: hERG (Homo sapiens, UniProt Q12809); test: hERG K+ current inhibition; assay type: biochemical; details: read-out: IC50 for inhibition of the K+ current mediated by hERG; in vitro
# hERG, sequence (Q12809 whole entry): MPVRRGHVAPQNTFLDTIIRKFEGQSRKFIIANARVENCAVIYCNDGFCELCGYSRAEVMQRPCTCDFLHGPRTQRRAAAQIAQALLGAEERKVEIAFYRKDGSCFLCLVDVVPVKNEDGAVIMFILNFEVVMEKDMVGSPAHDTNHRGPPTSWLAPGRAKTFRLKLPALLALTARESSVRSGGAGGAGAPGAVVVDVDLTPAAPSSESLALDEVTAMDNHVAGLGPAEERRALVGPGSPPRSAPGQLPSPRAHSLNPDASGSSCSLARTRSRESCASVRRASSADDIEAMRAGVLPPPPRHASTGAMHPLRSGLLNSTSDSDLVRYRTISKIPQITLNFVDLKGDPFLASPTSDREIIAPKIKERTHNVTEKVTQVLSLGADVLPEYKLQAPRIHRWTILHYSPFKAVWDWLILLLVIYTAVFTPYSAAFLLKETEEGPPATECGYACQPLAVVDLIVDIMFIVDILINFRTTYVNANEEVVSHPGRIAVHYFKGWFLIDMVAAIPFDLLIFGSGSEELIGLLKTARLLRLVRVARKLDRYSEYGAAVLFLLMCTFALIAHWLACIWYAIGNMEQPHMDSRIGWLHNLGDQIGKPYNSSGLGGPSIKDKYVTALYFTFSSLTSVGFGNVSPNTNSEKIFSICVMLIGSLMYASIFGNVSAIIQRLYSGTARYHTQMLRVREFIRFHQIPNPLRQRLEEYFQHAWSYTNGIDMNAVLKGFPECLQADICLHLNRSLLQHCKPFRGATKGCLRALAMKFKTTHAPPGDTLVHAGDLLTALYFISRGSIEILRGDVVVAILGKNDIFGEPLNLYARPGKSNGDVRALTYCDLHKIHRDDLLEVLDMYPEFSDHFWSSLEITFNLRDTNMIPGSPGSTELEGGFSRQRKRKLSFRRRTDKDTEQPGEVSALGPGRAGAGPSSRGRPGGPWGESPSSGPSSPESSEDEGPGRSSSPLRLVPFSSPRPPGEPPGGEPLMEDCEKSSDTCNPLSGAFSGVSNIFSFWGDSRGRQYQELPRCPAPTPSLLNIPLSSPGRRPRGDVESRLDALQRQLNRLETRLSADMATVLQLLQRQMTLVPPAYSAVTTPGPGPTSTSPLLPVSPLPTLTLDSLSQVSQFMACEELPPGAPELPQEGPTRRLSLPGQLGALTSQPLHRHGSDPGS
# [16] = target: CB1R (Homo sapiens, UniProt P21554); test: Safety screen; assay type: binding; details: 1 μM
# CB1R (Homo sapiens, UniProt P21554), sequence (P21554 whole entry): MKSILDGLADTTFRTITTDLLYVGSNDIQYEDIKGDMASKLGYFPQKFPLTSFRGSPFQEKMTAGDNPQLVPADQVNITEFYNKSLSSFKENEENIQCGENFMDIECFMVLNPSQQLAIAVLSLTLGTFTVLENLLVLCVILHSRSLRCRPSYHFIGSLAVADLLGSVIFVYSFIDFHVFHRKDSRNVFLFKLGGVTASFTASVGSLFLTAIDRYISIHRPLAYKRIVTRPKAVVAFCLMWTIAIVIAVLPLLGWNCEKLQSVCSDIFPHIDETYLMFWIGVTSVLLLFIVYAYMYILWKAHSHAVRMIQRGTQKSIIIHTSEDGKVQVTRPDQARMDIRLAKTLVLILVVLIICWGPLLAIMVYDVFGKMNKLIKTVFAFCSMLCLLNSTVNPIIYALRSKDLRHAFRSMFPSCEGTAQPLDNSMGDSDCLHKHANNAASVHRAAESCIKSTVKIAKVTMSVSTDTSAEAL
# [17] = tested on: κ opioid receptor; test: Safety screen; assay type: binding; details: 1 μM
# [18] = tested on: CCl4-induced liver fibrosis; test: CCl4-induced liver fibrosis; assay type: in vivo, mouse; details: 3 mg/kg/d for 4 weeks with CCl4 twice weekly
# [19] = tested on: CB2R; details: binding, CHO-K1 membranes
smiles,measurement,setting,value
"Cc1c(C(=O)NN2CCCCC2)nn(-c2ccc(Cl)cc2Cl)c1-c1ccc(Cl)cc1 [rimonabant, reference compound]",anxiety-like behavior in the elevated plus maze,[1]; 3 mg/kg,caused pronounced anxiety
same,inhibition of iNOS activity,[2]; up to 100 μM,did not inhibit iNOS
same,effect on eNOS activity,[3],Lack of effect
same,BDL-induced increase in hepatic iNOS gene expression,[4]; 3 mg/kg/d oral,only partially reduced
same,BDL-induced increase in hepatic iNOS protein (immunostaining),[4]; 3 mg/kg/d oral,did not affect
same,"BDL-induced increase in iNOS function (hepatic iNOS enzyme activity, protein nitrosylation)",[4]; 3 mg/kg/d oral,no significant effect
same,"gene expression of fibrosis markers collagen-1, Tgfβ1, αSma, Timp1",[4]; 3 mg/kg/d oral,significantly reduced
CC(=N)N [acetamidine],concentration range of concentration-dependent inhibition of iNOS activity,[2],1 to 10 µM
same,effect on eNOS activity,[3],unaffected
C/C(N)=N\C(=N/S(=O)(=O)c1ccc(C(F)(F)F)cc1)N1C[C@H](c2ccccc2)C(c2ccc(Cl)cc2)=N1 [MRI-1867],GTPγS binding in the absence of an agonist (inverse agonism),[5],concentration-dependent decreases in GTPγS binding
same,unbound drug concentrations in the brain,"[6]; 10 times higher dose (30 mg/kg), acute or chronic oral, 1 hour after dose",0.9 to 1.2 nM
same,brain/plasma Cmax ratio,"[6]; acute or 28-day chronic oral administration, 3 mg/kg",~ 3%
same,brain concentration of unbound drug,"[6]; acute or chronic oral dosing, 3 mg/kg, 1 hour after dose",0.2 to 0.3 nM
same,brain penetrance and brain CB1R occupancy in mdr1α−/− mice,[6]; mdr1α−/− mice,marked increase
same,accumulation in the liver,[6]; oral dosing,accumulated highly in the liver
same,hepatotoxicity,[7]; 28-day chronic oral doses of 3 or 30 mg/kg,no hepatotoxicity
same,plasma ALT,[7]; 3 mg/kg,31.8 ± 4.8 U/l
same,plasma AST,[7]; 3 mg/kg,44.0 ± 6.1 U/l
same,plasma ALT,[7]; 30 mg/kg,26.2 ± 3.4 U/l
same,plasma AST,[7]; 30 mg/kg,36.2 ± 1.2 U/l
same,efflux ratio,[8],2.5
same,displacement of a CB1R PET ligand in brain,[9],failed to cause significant displacement
same,anxiety-like behavior in the elevated plus maze,[1]; doses up to 30 mg/kg,did not induce anxiety-like behavior
same,reversal of inhibition of upper GI motility caused by CB1R agonist arachidonoyl 2-chloroethylamide,[10]; 10 mg/kg agonist,dose-dependently reversed
same,upper GI motility (inverse agonism),"[10]; oral doses of 3–10 mg/kg, control mice, no effect in CBr1−/− mice",significantly increased upper GI motility
same,concentration range of concentration-dependent inhibition of iNOS activity,[2],1 to 10 µM
same,effect on eNOS activity,[3],unaffected
same,oral bioavailability,"[11]; AUC oral gavage versus intravenous, 3 mg/kg, Sprague-Dawley rats",81%
same,Plasma t1/2,"[11]; oral, rats",~ 4 hours
same,Plasma t1/2,[12],~ 4 hours
same,compound remaining unmetabolized,[13],46%–62%
same,Ames test genotoxicity,[14],negative
same,IC50,[15],5.1 µM
same,displacement at CB1R,[16],93%
same,displacement at κ opioid receptor,[17],61%
same,BDL-induced increase in hepatic iNOS gene expression,[4]; 3 mg/kg/d oral,completely prevented
same,BDL-induced increase in hepatic iNOS protein (immunostaining),[4]; 3 mg/kg/d oral,completely prevented
same,"BDL-induced increase in iNOS function (hepatic iNOS enzyme activity, protein nitrosylation)",[4]; 3 mg/kg/d oral,completely prevented
same,"macrophage infiltration, hepatocyte apoptosis and elevated Ccl2 after BDL",[4]; 3 mg/kg/d oral,more effectively suppressed
same,BDL-induced fibrosis in cnr1−/− mice,"[4]; cnr1−/− mice, 3 mg/kg/d oral",further attenuated
same,progression of established BDL-induced liver fibrosis,[4]; 3 mg/kg/d oral,completely arrest the progression
same,"gene expression of fibrosis markers collagen-1, Tgfβ1, αSma, Timp1",[4]; 3 mg/kg/d oral,significantly reduced
same,BDL-induced ductular proliferation,"[4]; wild-type mice, 3 mg/kg/d oral",attenuated significantly more effectively
same,"CCl4-induced fibrosis (Sirius red, Hyp content, fibrogenic gene expression, iNOS protein)",[18],attenuated significantly more
same,selectivity for CB1R over CB2R,[19],> 500 fold
"CC(=N)NCc1cccc(CN)c1 [1400W, reference compound]",progression of established BDL-induced liver fibrosis,[4]; 10 mg/kg daily,attenuated fibrosis to the same extent as rimonabant
